Calls of active or inactive are those of the source. The rule behind the calls is not given here.
Columns and labels:
[1] = test system: Trypanosoma cruzi; experiment: Antitrypanosomal activity against epimastigotes of Trypanosoma cruzi after 72 hrs by MTT assay; assay type: functional, organism-based
Procedure, shortened: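 Y-strain epimastigotes grown axenically at 28 °C in LIT with 10% FCS, harvested at 7 days (exponential phase). Test wells held 1 × 10^7 parasites/mL. Compounds from DMSO stock at 10 concentrations spanning 100–0.098 μg/mL. 72 h at 28 °C. MTT-PMS added, 75 min in dark, then 10% SDS for 30 min. Read at 595 nm, triplicate. Benznidazole served as reference.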

[2] = Cytotoxicity against Balb/c mouse peritoneal macrophages after 24 hrs by MTT assay; assay type: cell-based; conditions: Peritoneal macrophage cell
Procedure, shortened: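 Thioglycolate-elicited peritoneal macrophages (3 mL of 3% given i.p., harvested 3 days later by PBS pH 7.2 lavage). Cells in RPMI 1640 with 5% FCS, antibiotics and mercaptoethanol, stock suspension at 5 × 10^6 cells/mL. Mixed 1:1 with test solution, 24 h at 37 °C, 7.5% CO2. MTT added for 3 h, formazan dissolved in 2-propanol, OD read at 590 nm versus RPMI-only control. Triplicate.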

[3] = Selectivity index, ratio of IC50 for Balb/c mouse peritoneal macrophages to IC50 for epimastigotes of Trypanosoma cruzi
Procedure, shortened: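 Ratio of IC50 in Balb/c peritoneal macrophages (24 h MTT) to IC50 against T. cruzi Y-strain epimastigotes (72 h MTT, 28 °C).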

[4] = test system: Leishmania chagasi; experiment: Antileishmanial activity against Leishmania chagasi MHOM/BR/1974/PP75 after 72 hrs by MTT assay; assay type: functional, organism-based; conditions: MHOM/BR/1974/PP75, 72 h
Procedure, shortened: (§1)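 Promastigotes from 4-day-old LIT cultures (10% heat-inactivated FCS), seeded at 8 × 10^6 parasites/mL. Compounds dissolved in DMSO, tested at 10 concentrations from 100 to 0.098 μg/mL. 72 h at 28 °C. MTT-PMS added, 75 min in dark at 28 °C, then 10% SDS for 30 min at room temperature. Absorbance read at 490 nm. Triplicate per concentration, IC50 from percentage cytotoxicity. Pentamidine isothionate was the reference drug.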

[5] = test system: Leishmania amazonensis; experiment: Antileishmanial activity against Leishmania amazonensis MPRO/BR/1972/M1841-LV-79 after 72 hrs by MTT assay; assay type: functional, organism-based; conditions: MPRO/BR/1972/M1841-LV-79, 72 h; procedure, shortened: as §1
[6] = test system: Leishmania chagasi; experiment: Antileishmanial activity against Leishmania chagasi MHOM/BR/1974/PP75 at 100 uM after 72 hrs by MTT assay; assay type: functional, organism-based
[7] = test system: Leishmania amazonensis; experiment: Antileishmanial activity against Leishmania amazonensis MPRO/BR/1972/M1841-LV-79 at 100 uM after 72 hrs by MTT assay; assay type: functional, organism-based
[8] = test system: Trypanosoma cruzi; experiment: Antitrypanosomal activity against epimastigotes of Trypanosoma cruzi at 100 uM after 72 hrs by MTT assay; assay type: functional, organism-based

O=C(Cn1ccnc1[N+](=O)[O-])NCc1ccccc1 [BENZNIDAZOLE]
IC50 [1]: 42.7 µM | IC50 [2]: 1140 µM | Ratio IC50 [3]: 26.7

N=C(N)c1ccc(OCCCCCOc2ccc(C(=N)N)cc2)cc1 [PENTAMIDINE]
IC50 [4]: 5.1 µM | IC50 [5]: 7 µM

CC(=O)OC[C@]12[C@H](OC(C)=O)[C@H](OC(C)=O)[C@@H]3[C@@H](OC(C)=O)[C@@]14O[C@@]3(C)COC(=O)c1cccnc1C(C)C(C)C(=O)O[C@@H]([C@H](OC(C)=O)[C@@H]2OC(=O)c1ccccc1)[C@]4(C)O (stereo partly specified)
Activity [6]: inactive | Activity [7]: inactive | Activity [8]: inactive

CC(=O)OC[C@]12[C@H](OC(C)=O)[C@@H](OC(=O)c3ccccc3)[C@@H]3[C@@H](OC(C)=O)[C@@]14O[C@@]3(C)COC(=O)c1cccnc1CCC(C)C(=O)O[C@@H]([C@H](OC(C)=O)[C@@H]2OC(C)=O)[C@]4(C)O (stereo partly specified)
Activity [6]: inactive | Activity [7]: inactive | Activity [8]: inactive

CC(=O)OC[C@]12[C@H](OC(C)=O)[C@@H](OC(=O)c3ccccc3)[C@@H]3[C@@H](OC(C)=O)[C@@]14O[C@@]3(C)COC(=O)c1cccnc1[C@@H](C)[C@H](C)C(=O)O[C@@H]([C@H](OC(C)=O)[C@@H]2OC(C)=O)[C@]4(C)O
IC50 [4]: 1.4 µM | IC50 [1]: 41.9 µM | IC50 [5]: > 100 µM | IC50 [2]: 1850 µM | Ratio IC50 [3]: 44

CC(=O)OC[C@]12[C@H](OC(C)=O)[C@@H](OC(=O)c3ccccc3)[C@@H]3[C@@H](O)[C@@]14O[C@@]3(C)COC(=O)c1cccnc1[C@@H](C)[C@H](C)C(=O)O[C@@H]([C@H](OC(C)=O)[C@@H]2OC(C)=O)[C@]4(C)O [ILICIFOLIUNINE A]
IC50 [4]: > 100 µM | IC50 [1]: 27.7 µM | IC50 [5]: > 100 µM | IC50 [2]: 1280 µM | Ratio IC50 [3]: 46.2
